In series [1] the test system is Plasmodium falciparum. As to the kind of experiment: Antimalarial activity against chloroquine-sensitive Plasmodium falciparum 3D7 infected in human RBC after 72 hrs by DAPI staining based confocal microscopic method. As to conditions: 3D7, 72 h. Format: functional. The gist of the method: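 Triplicate runs, n = 3. Percent inhibition plotted against log dose, and IC50 fitted by nonlinear regression with variable slope. An initial single-point screen was run at 20 μM final concentration.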

Series [2] is described as follows: Selectivity index, ratio of growth inhibitory effect against HEK293 cells at 20 uM to IC50 for chloroquine-sensitive Plasmodium falciparum 3D7 infected in human RBC. Format: toxicity, cell-based. Conditions: HEK293 cells versus Plasmodium falciparum 3D7 in human RBC, read-out: Selectivity Index.
Series [3] in a line: Growth inhibition of HEK293 cells at 20 uM after 72 hrs by PrestoBlue staining based fluorescence assay relative to control. It counts as cell-based. As to conditions: human, read-out: GI.
Series [4] relates to HEK293. As to the kind of experiment: Growth inhibition of HEK293 cells after 72 hrs by PrestoBlue staining based fluorescence assay. It counts as cell-based. Conditions: Homo sapiens, HEK293, 72 h. The gist of the method: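 HEK293 cytotoxicity IC50s: percent inhibition plotted against log dose and fitted by nonlinear regression (variable slope). Experiments run in triplicate (n = 3).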

Series [5] can be described thus: Selectivity index, ratio of IC50 for HEK293 cells to IC50 for chloroquine-sensitive Plasmodium falciparum 3D7 infected in human RBC. Conditions: HEK293 cells versus Plasmodium falciparum 3D7 in human RBC, read-out: Ratio IC50. Format: toxicity. In short, it runs like this:
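Selectivity index computed as the HEK293 IC50 divided by the P. falciparum 3D7 IC50, compared against puromycin as a nonselective standard.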

Series [6] deals with Plasmodium falciparum. Briefly: Antimalarial activity against chloroquine-resistant Plasmodium falciparum Dd2 infected in human RBC after 72 hrs by DAPI staining based confocal microscopic method. Format: functional. As to conditions: Dd2, 72 h. In short, it runs like this: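 Triplicate runs, n = 3. Percent inhibition plotted against log dose, and IC50 fitted by nonlinear regression with variable slope. […] An initial single-point screen was run at 20 μM final concentration.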

For series [7], the system named is MDA-MB-231. As to the kind of experiment: Growth inhibition of human MDA-MB-231 cells after 72 hrs by alamar blue assay. It counts as functional, cell-based. Conditions: MDA-MB-231, 72 h. In short, it runs like this: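 MDA-MB-231 cells grown in DMEM with 10% FBS, 2 mM L-glutamine, penicillin and streptomycin at 37 °C, 5% CO2. Seeded at 10 000 cells/well, preincubated 24 h, then exposed to 100−0.1 μg/mL for 72 h; vehicle 0.1% or 1.0% DMSO. Alamar Blue read by absorbance at 570 nm (600 nm reference). Six replicates, expressed as % of vehicle control.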
For orientation: The colour change of resazurin is a common sign of viable cells or microbes.

Series [8] deals with Plasmodium falciparum. Briefly: Growth inhibition of chloroquine-sensitive Plasmodium falciparum 3D7 infected in human RBC at 40 uM after 72 hrs by DAPI staining based confocal microscopic method relative to control. It counts as functional. Conditions: 3D7, 72 h, read-out: GI.
The subject of series [9] is Krebs2. As to the kind of experiment: Inhibition of cap/HCV-mediated translation in mouse Krebs2 cell free extract expressing FF/HCV/IRES-Ren mRNA reporter transcript assessed as reduction in luciferase production at 20 uM after 60 mins. It counts as functional. The gist of the method: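 Krebs-2 in vitro translation extracts programmed with bicistronic firefly-HCV IRES-Renilla luciferase mRNA. Compounds at 10 mM DMSO stock, diluted to 200 μM in water before addition. Reactions incubated 60 min at 30 °C, then both luciferase activities read. Firefly signal reports cap-dependent translation; Renilla signal reports HCV IRES translation.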

Series [10] has as its system Plasmodium falciparum. Briefly: Growth inhibition of chloroquine-sensitive Plasmodium falciparum 3D7 infected in human RBC at 20 uM after 72 hrs by DAPI staining based confocal microscopic method relative to control. Format: functional. As to conditions: 3D7, 72 h, read-out: GI.
Series [11] deals with Plasmodium falciparum. Briefly: Growth inhibition of chloroquine-resistant Plasmodium falciparum Dd2 infected in human RBC at 40 uM after 72 hrs by DAPI staining based confocal microscopic method relative to control. It counts as functional. As to conditions: Dd2, 72 h, read-out: GI. In short, it runs like this: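 Percentage growth inhibition was read at 40 μM, a single concentration. The value is the mean of at least two independent measurements.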

A short description of series [12]: Growth inhibition of HEK293 cells at 40 uM after 72 hrs by PrestoBlue staining based fluorescence assay relative to control. It counts as cell-based. As to conditions: human, read-out: GI.

pIC50: −log10 of the molar value. Calls of active or inactive are those of the source. The calls are words filed in the database; no cut-off is given here. A value given as a limit tells only on which side of the number the result lay.

As a reminder, the pIC50 is the negative decadic logarithm of the IC50, by convention in mol/L. A low value points to a large IC50. In series [1], `C[C@H]1[C@H](OC(=O)CCC(=O)O)O[C@@H]2O[C@@]3(C)CC[C@H]4[C@H](C)CC[C@@H]1[C@@]24OO3` [ARTESUNATE] showed a pIC50 of 9.32. In [2], the selectivity ratio at 20 µM was > 22. The inhibition at 72 h, 20 µM in [3] stood at 75%.
With `COc1ccc2nc3cc(Cl)ccc3c(Nc3cc(CN4CCCC4)c(O)c(CN4CCCC4)c3)c2n1` [PYRONARIDINE], the pIC50 in series [4] was 5.74. Also, the selectivity ratio in [5] was determined as 494.
Take `CCc1nc(N)nc(N)c1-c1ccc(Cl)cc1` [PYRIMETHAMINE]: the pIC50 in series [4] was 5.38.
Turning to `C[C@H]1[C@@H](O)O[C@@H]2O[C@@]3(C)CC[C@H]4[C@H](C)CC[C@@H]1[C@@]24OO3` [ARTENIMOL], the pIC50 in series [6] was 9.82; in series [1], 9.96. For the same compound, the selectivity ratio at 20 µM in series [2] is > 22. Further, the inhibition at 72 h, 20 µM in series [3] came out at 50%.
Regarding `O=C(OCc1cc(O)ccc1O)c1ccccc1`, the pIC50 in series [7] was 7.05. The inhibition of growth at 40 µM in series [8] came out at 67%.
In [7], `CC(=O)O[C@H]1C=C[C@H](Cl)[C@@](O)(COC(=O)c2ccccc2)[C@@H]1O` gave a pIC50 of 6.92. Moreover, in [9], the inhibition result is “inactive”. Also, the inhibition of growth at 40 µM in [8] was 72%.
In the case of `CC(=O)O[C@@H]1C=C[C@H](O)[C@@H](OC(C)=O)/C1=C/OC(=O)c1ccccc1`, the pIC50 in series [4] is 5.62; in [6] it was 5.47; in series [1] it was 6.21; in series [7] it was 6.54. In series [9], the inhibition entry is “inactive”. Besides, the selectivity ratio in [5] worked out at 4. Besides, the inhibition of growth at 20 µM in [10] is ≥ 90%.
Regarding `CC(=O)O[C@@H]1C=C[C@@H](OC(=O)c2ccccc2)[C@@](O)(COC(=O)c2ccccc2)[C@H]1OC(C)=O`, the pIC50 in [7] is 5.68. Also, the inhibition entry in series [9] was “inactive”. The inhibition of growth at 40 µM in series [8] was 99%.
`COc1ccc(C[C@H](N)C(=O)N[C@H]2[C@@H](O)[C@H](n3cnc4c(N(C)C)ncnc43)O[C@@H]2CO)cc1` [PUROMYCIN] gave a pIC50 in series [1] of 7.64. Also, the selectivity ratio in series [5] was found to be 15.9.
In the case of `CC(=O)O[C@H](OC(=O)c1ccccc1)[C@@]12C=C[C@@H](c3ccc(C=O)cc31)[C@H](O)[C@H]2OC(C)=O`, the inhibition of growth at 40 µM in series [8] stood at 98%.
Compound `O=Cc1cccc(O)c1` [3-HYDROXYBENZALDEHYDE] had a pIC50 in [7] of 5.09. Besides, the inhibition entry in series [9] is “inactive”. The inhibition of growth at 40 µM in [8] was 25%.
Turning to `CC(=O)OC[C@]1(O)[C@H](OC(=O)c2ccccc2)C=C[C@@H](OC(C)=O)[C@@H]1O`, the inhibition result in series [9] is “inactive”.
Consider `CC(=O)OC(OC(=O)c1ccccc1)C1=CC=C[C@H](O)[C@H]1OC(C)=O` (stereo partly drawn), for which the pIC50 in series [4] was 5.44; in [6], 5.66; in series [1], 5.92; in series [7], 6.54. In series [5], the selectivity ratio was 3. The inhibition of growth at 20 µM in series [10] is ≥ 90%.
For the compound `CC(=O)O[C@@H]1C=C[C@H](O)[C@@H](O)/C1=C/OC(=O)c1ccccc1`, the pIC50 in series [4] is 5.57; in series [6] it was 6.32; in series [1], 6.70; in series [7] it was 7.52. Moreover, the inhibition result in [9] was “inactive”. Also, the selectivity ratio in [5] came to 14. The inhibition of growth at 20 µM in series [10] was ≥ 90%.
As for `CC(=O)O[C@H](/C=C1/C=CC(=O)O1)COC(=O)c1ccccc1`, the inhibition of growth at 40 µM in series [11] was 100%. The same compound gave a pIC50 in series [1] of 5.18. Moreover, the inhibition result in [9] is “inactive”. Besides, in series [10], the inhibition of growth at 20 µM is ≥ 90%. The inhibition at 72 h, 40 µM in [12] came to 100%.
In series [7], `O=C1C=C/C(=C/[C@@H](O)COC(=O)c2ccccc2)O1` showed a pIC50 of 6.62. Also, the inhibition of growth at 40 µM in series [8] was found to be 92%.
In series [7], `CC(=O)O[C@H]1C=C[C@H](Cl)[C@](O)(COC(=O)c2ccccc2)[C@@H]1O` gave a pIC50 of 6.35. In series [9], the inhibition entry is “inactive”. The inhibition of growth at 40 µM in series [8] was 95%.
On the same counts, the results for `CC(=O)O[C@H]1C=C[C@H](O)[C@@](O)(COC(=O)c2ccccc2)[C@@H]1OC(C)=O` are 5.57, “inactive” and 54%.

(Values after ChEMBL document CHEMBL4004787, “Polyoxygenated Cyclohexenes and Other Constituents of Cleistochlamys kirkii Leaves” (J Nat Prod, 2017).)
